Source: PubChem
Most compounds without a hit are left out; they make up all but 1.9% or so of the library.
Ecoli rRNA inh = inhibitors of bacterial rRNA selective over humanized ribosomes; E. coli WT GFP vs humanized-ribosome RFP mutants, fluorescence, 24 h; hits give low values; DMSO median 0, no signal -100; GFP signal change (wild-type ribosome), % (no concentration beside the values); 1.6% of 350,000 active;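 active = significant combined selectivity score with lowered wild-type GFP, culture density cut under 30%, mutant RFP and density less affected; inactive = any of these conditions unmet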
PglD DTNB = blocks C. jejuni PglD acetyltransferase activity. purified PglD enzyme, DTNB colorimetric CoA detection. inhibition, % at 12.5 µM. 0.098% of 360,000 active. AID 602405; in the data active = inhibition above about 16%, passing the limit was not always enough
RAD52 inh = RAD52 (human) annealing inhibition. recombinant RAD52 DNA annealing, FRET fluorescence. P43351. 0.46% of 360,000 active. AID 651710. inhibition, % at 18.7 µM;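 active = every replicate showing at least 50% inhibition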
Target sequence (P43351 whole entry, looked up): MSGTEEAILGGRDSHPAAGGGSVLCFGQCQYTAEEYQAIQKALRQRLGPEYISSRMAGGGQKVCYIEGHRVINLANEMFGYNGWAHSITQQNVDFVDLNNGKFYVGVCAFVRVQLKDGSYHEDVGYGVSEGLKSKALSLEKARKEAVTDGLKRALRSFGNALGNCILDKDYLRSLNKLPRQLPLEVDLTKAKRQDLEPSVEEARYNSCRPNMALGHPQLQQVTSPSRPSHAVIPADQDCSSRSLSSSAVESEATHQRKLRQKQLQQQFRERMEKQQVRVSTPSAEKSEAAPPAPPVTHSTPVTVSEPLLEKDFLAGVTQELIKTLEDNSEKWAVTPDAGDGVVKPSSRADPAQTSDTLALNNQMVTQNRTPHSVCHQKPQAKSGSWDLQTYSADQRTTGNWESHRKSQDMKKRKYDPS
RAD54 inh = inhibitors of human RAD54 branch migration; RAD54 Holliday junction branch migration, FAM/BHQ fluorescence; inhibition, % at 10.4 µM; 0.14% of 360,000 active; Q92698;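 active = mean normalized replicate activity at least 40 and at least half of replicates scoring 40 or more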;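 also: 0% = median of neutral control wells and 100% = median of positive control wells; inhibitors cause a drop in the FAM fluorescence signal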
Cneo AK release = causes C. neoformans cell lysis; adenylate kinase release luminescence, 4 h; normalised: neutral wells 0, clomiphene wells 100; lysis activity, % at 15 µM; 0.2% of 360,000 active;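 active = mean lysis activity across replicates of at least 80%, whatever share of replicates individually reach that level; inactive = mean lysis activity below 80%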
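read-out = cell lysis signal | test system = log-phase Cryptococcus neoformans yeast cells | input = cells at 5 × 10^6 per mL | medium = fresh YPD growth medium | signal = luminescent adenylate kinase detection reagent | timing = 4 h at 37 °C static, read 1 h later | dosing = single dose | controls = Clomiphene as positive lysis control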
Numbers without * were called inactive; nt = no result shown; ! = not active in a repeat.

SMILES | Ecoli rRNA inh | PglD DTNB | RAD52 inh | RAD54 inh | Cneo AK release
Cc1ccc(NS(=O)(=O)c2ccc(NC(=O)C3CC3)cc2)cc1C | -23.6* | 4.2 | 5.8 | 7.0 | -0.5
CCOC(=O)c1sc(-c2ccc(Br)cc2)cc1N | -33.8* | -3.6 | -6.6 | 2.3 | -18.5
CC(NC(=S)Nc1ccc([N+](=O)[O-])cc1)c1ccncc1 (configuration not stated) | -27.3* | nt | -10.4 | nt | nt
COc1ccc2c3c([nH]c2c1)[C@H](CO)N(C(=O)CN(C)C)CC31CN(Cc2ccccc2)C1 | 6.7 | nt | 55.2* | nt | nt
O=C(N[C@H]1CC[C@H](CCn2cc(-c3ccccn3)nn2)O[C@H]1CO)c1ccncc1 | -1.4 | -0.6 | -17.9 | -5.8 | 15.6
O=C(COc1ncnc2scc(-c3ccc(F)cc3)c12)NCc1ccco1 | nt | 1.2 | nt | -6.1 | -1.1
C[C@H]1CN([C@@H](C)CO)S(=O)(=O)c2ccc(Br)cc2O[C@@H]1CN(C)C(=O)CCN1CCCCC1 | 1.0 | 3.4 | -6.9 | -5.5 | 80.5*!
CCCCn1nc2cc(C(=O)NCCc3ccc(C)cc3)ccc2c1OCC | -38.4* | -1.7 | -8.8 | -13.6 | 0.4
O=C(/C=C/Nc1ccccc1Oc1ccccc1)c1ccco1 | -32.4* | -4.9 | -28.8 | -0.6 | -2.3
C[C@@H]1CCCCO[C@@H](CN(C)Cc2ccc(C(=O)O)cc2)[C@H](C)CN([C@H](C)CO)C(=O)c2cc(NC(=O)c3ccncc3)ccc2O1 | 4.1 | 3.7 | 104.0* | -5.5 | -1.2
Cc1ccc(NC(=O)Nc2ccc3c(c2)C(=O)N(C)[C@H]2CC[C@H](CC(=O)O)O[C@H]2CO3)cc1 | 0.2 | 2.3 | 11.6 | -14.9 | 0.1
COc1ccccc1CNC(=O)CSc1ccc(-c2cccs2)nn1 | -25.3* | nt | -17.1 | nt | nt
O=S(=O)(NC1CCc2ccccc21)c1ccc(S(=O)(=O)N2CCCC2)cc1 (configuration not stated) | -28.7* | nt | -15.2 | nt | nt
CCc1nnc(NC(=O)C(NC(=O)c2ccccc2Cl)C(C)C)s1 (configuration not stated) | 13.2 | nt | 9.1 | nt | nt
O=C(NCc1cccs1)c1cccc(S(=O)(=O)N2CCCCC2)c1 | nt | -3.8 | nt | 3.7 | -2.6
O=C(C[C@H]1C=C[C@@H](NS(=O)(=O)c2cccc(F)c2)[C@H](CO)O1)NCc1ccc2c(c1)OCO2 | 0.2 | -1.6 | -0.9 | 4.7 | -1.8
C[C@H](CO)N1C[C@H](C)[C@@H](CN(C)C(=O)CN(C)C)Oc2ncc(C#Cc3ccccc3)cc2C1=O | 4.2 | -0.8 | 38.6 | 13.9 | 0.2
CC1(C(=O)NCCc2c[nH]c3ccccc23)CCN1CC1CCCCC1 (configuration not stated) | -23.4* | -2.0 | -1.4 | -5.5 | -0.6
C/C(=N/OC(=O)C1CC1c1ccccc1)c1ccccc1 (configuration not stated) | -20.9* | nt | -8.9 | nt | nt
O=C1CCCc2cnnn2COCCN1 | 8.5 | nt | nt | nt | nt
Cc1ccc(S(=O)(=O)Nc2ccc3c(c2)C(=O)N([C@H](C)CO)C[C@H](C)[C@H](CN(C)CC2CCCCC2)OCCCC[C@@H](C)O3)cc1 | 4.3 | 4.8 | 55.0* | -4.7 | -0.2
Cn1cnc(S(=O)(=O)N2[C@@H]3CNC[C@H]2C3c2ccc(-c3ccccc3)cc2)c1 (some centres not stated) | 3.5 | nt | -19.7 | nt | nt
C[C@@H]1CN([C@@H](C)CO)C(=O)c2cc(/C=C/c3ccccc3)cnc2O[C@@H]1CN(C)C(=O)C1CC1 | 2.7 | nt | nt | nt | nt
CCN(CC)c1ccc(C(=O)NNC(=O)CCNC(=O)c2ccccc2)cc1 | 2.0 | -6.6 | -10.1 | -0.6 | 2.7
COc1ccc(NC(=O)Nc2ccc3c(c2)CC(=O)N([C@H](C)CO)C[C@H](C)[C@H](CN(C)C(=O)Nc2ccc(OC)cc2)O3)cc1 | 1.2 | 0.8 | 14.9 | 1.7 | 0.1
SMILES | Ecoli rRNA inh | PglD DTNB | RAD52 inh | RAD54 inh | Cneo AK release
CC1=C(C(=O)OCc2ccccc2)C(c2ccc(C#N)cc2)NC(=O)N1CCCC(=O)O (configuration not stated) | -16.7* | 3.3 | -3.2 | -7.3 | 1.6
Cc1onc(-c2c(Cl)cccc2Cl)c1-c1nc2cc(Cl)ccc2c(=O)o1 | -33.8* | 4.9 | -19.4 | -1.2 | -1.9
CC(c1ccc(Cl)cc1)n1c(-c2ccc3ccccc3n2)n[nH]c1=S (configuration not stated) | -53.6 | -0.3 | -16.9 | -1.8 | 38.2
CC(C)N(C[C@H]1N[C@H](CO)[C@@H]1c1ccc(C2=CCCC2)cc1)C(=O)CN(C)C | 3.9 | nt | 34.8 | nt | nt
CCCN(C)C[C@H]1OCCCC[C@@H](C)Oc2ccc(N(C)C)cc2C(=O)N([C@H](C)CO)C[C@H]1C | -1.8 | -0.9 | 9.2 | -0.7 | 0.8
COc1ccc2c3c([nH]c2c1)[C@@H](CO)N(Cc1ccc(Cl)cc1)CC31CCN(Cc2nccs2)CC1 | 0.0 | nt | -42.2 | nt | nt
CCCCc1cc(=O)oc2cc(C)cc(OCC(=O)N3CCC(C(=O)O)(c4ccccc4)CC3)c12 | -12.6* | 0.7 | 1.4 | 6.7 | 0.3
Cc1ccc(CNC(=O)CNC(=S)N(Cc2ccccc2)Cc2ccccc2F)cc1 | -29.5* | nt | -36.6 | nt | nt
COc1cccc(-c2ccc([C@@H]3[C@@H](CO)N4CCCCN(S(=O)(=O)c5cccs5)C[C@H]34)cc2)c1 | -37.0 | -1.9 | -46.2 | 0.7 | -3.6
CO[C@H]1CN(C)C(=O)c2ccc(NC(=O)C3CCOCC3)cc2OC[C@H](C)N(Cc2cccnc2)C[C@@H]1C | -0.3 | nt | -6.1 | nt | nt
O=C(C[C@H]1CC[C@@H]2[C@H](COC[C@H](O)CN2C(=O)c2ccccc2)O1)N1CCOCC1 | 0.9 | -1.1 | -2.6 | 4.9 | -0.9
COc1ccccc1C(=O)NNC(=O)c1nn(Cc2ccccc2)c(=O)c2ccccc12 | -23.9* | nt | -12.8 | nt | nt
COc1ccc(CNS(=O)(=O)c2ccc3c(c2)N(C(C)=O)CC(C)S3)cc1 (configuration not stated) | -0.7 | -1.0 | -9.0 | -0.2 | -1.8
N=c1c2c(n(Cc3ccccc3)c3c1CCC3)CCC2 | nt | -2.7 | nt | -9.3 | -0.3
Cc1ccc(-c2csc3ncnc(OCC(=O)NC(=O)NCc4ccco4)c23)cc1 | -29.0* | 9.3 | -21.4 | -8.9 | 0.2
O=C(NC(=S)N1CCc2ccccc21)c1ccc(Br)o1 | -42.5* | nt | -47.6 | nt | nt
Cc1ccc(S(=O)(=O)N[C@@H]2CC[C@@H](CCNC(=O)CN3CCOCC3)O[C@H]2CO)cc1 | 1.6 | -0.3 | -9.7 | 4.1 | -2.4
C[C@H]1C/C=C\C[C@@H](c2ccc3c(c2)OCO3)NC(=O)[C@H](c2ccccc2)CC(=O)N1 | -0.6 | nt | nt | nt | nt
O=[N+]([O-])c1ccc(NC(=S)NCc2ccncc2)cc1 | -28.4* | nt | -14.8 | nt | nt
COc1ccccc1NS(=O)(=O)c1cc(NC(=O)CCNC(C)=O)ccc1C | 13.6 | nt | -7.6 | -15.1 | 2.1
O=C(Cc1ccc([N+](=O)[O-])cc1)Nc1ccc2c(c1)OCO2 | 10.8 | nt | -8.6 | nt | nt
COCC#Cc1cnc2c(c1)C(=O)N([C@H](C)CO)C[C@H](C)[C@@H](CN(C)C(=O)Nc1ccc(OC)cc1)O2 | 0.5 | 1.4 | -2.5 | 3.5 | -1.2
C[C@H]1CN([C@@H](C)CO)S(=O)(=O)c2ccc(C#Cc3ccccn3)cc2O[C@@H]1CN(C)Cc1ccc(F)cc1 | -2.5 | 2.0 | -26.2 | -7.1 | -2.9
